This note sets out measurements from ChEMBL document CHEMBL4251614, “Development of inhibitors of receptor protein tyrosine phosphatase β/ζ (PTPRZ1) as candidates for CNS disorders” (Eur J Med Chem, 2018).

Data set [1] addresses T1, Receptor-type tyrosine-protein phosphatase zeta (Homo sapiens, UniProt P23471). In words: Inhibition of PTPRZ1 in human HeLa cells assessed as increase in EGF-induced tryrosine phosphorylation at 0.1 to 10 uM incubated for 10 mins after EGF stimulation for 10 mins by ELISA relative to control. Format: cell-based. The essentials:
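HeLa cells were grown in RPMI-1640 with 10% FBS and seeded at 2 × 10^4 cells/well in triplicate. After 24 h serum starvation, cells received 50 ng/mL EGF for 10 min, then compound at 0.1, 1.0 or 10.0 μM for 10 min, against 0.25% DMSO control. Total phosphotyrosine was measured by a tyrosine-phosphorylation ELISA kit. A rise of at least 10% was the selection criterion.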
Background: ELISA stands for enzyme-linked immunosorbent assay.

Data set [2] concerns the target T1, Receptor-type tyrosine-protein phosphatase zeta. The data set can be described thus: Inhibition of human recombinant PTPRZ1 using pNPP as substrate by fluorescence spectrometric analysis. The method in brief: (§1)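 Human recombinant enzyme (PTPRZ1 or PTP1B) was used at 0.1 μM with p-NPP substrate. Released phosphate was detected with a phosphate sensor reagent as a fluorescence increase (excitation 430 nm, emission 450 nm). IC50 was derived from compound concentrations of 0.001–100 μM.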

Data set [3] concerns the target T2, Tyrosine-protein phosphatase non-receptor type 1 (Homo sapiens, UniProt P18031).
T2 sequence (P18031 whole entry): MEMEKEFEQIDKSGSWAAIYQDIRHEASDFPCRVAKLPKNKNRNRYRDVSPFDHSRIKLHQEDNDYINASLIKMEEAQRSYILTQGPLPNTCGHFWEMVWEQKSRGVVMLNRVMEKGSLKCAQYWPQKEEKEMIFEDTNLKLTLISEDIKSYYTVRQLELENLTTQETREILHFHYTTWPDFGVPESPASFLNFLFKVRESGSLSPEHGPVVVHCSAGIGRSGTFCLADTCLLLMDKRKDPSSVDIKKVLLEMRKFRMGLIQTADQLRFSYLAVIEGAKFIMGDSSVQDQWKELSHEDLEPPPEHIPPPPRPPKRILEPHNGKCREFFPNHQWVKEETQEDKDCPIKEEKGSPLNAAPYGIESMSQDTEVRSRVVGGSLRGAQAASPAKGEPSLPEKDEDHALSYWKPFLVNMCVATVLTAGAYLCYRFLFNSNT
In words: Inhibition of human recombinant PTP1B using pNPP as substrate by fluorescence spectrometric analysis. The method in brief: as §1

Data set [4] concerns the target T1, Receptor-type tyrosine-protein phosphatase zeta. In words: Inhibition of human recombinant PTPRZ1 using pNPP as substrate at 1 uM by fluorescence spectrometric analysis relative to control. The essentials: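 Screening used single-point testing at 1.0 μM against 0.1 μM human recombinant PTPRZ1 with p-NPP substrate. Phosphate release was detected with a phosphate sensor reagent by fluorescence (excitation 430 nm, emission 450 nm). The cutoff for activity was at least 10% inhibition of phosphatase activity.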

Data set [5] shares this target. The data set can be described thus: Inhibition of PTPRZ1 in human SH-SY5Y cells assessed as increase in TrkA tryrosine 490 phosphorylation at 1 to 10 uM after 20 mins by Western blot analysis relative to control. It is filed as cell-based. The method in brief:
(§2)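 Human SH-SY5Y cells were grown in EMEM/F12 (1:1) with 10% FBS at 37 °C, 5% CO2, then switched to serum-free medium. They were treated for 20 min with 1.0, 5.0 or 10.0 μM compound or DMSO vehicle. Lysates (20 μg protein) were western blotted for phospho-TrkA Y490 and phospho-ALK Y1278, reprobed for total TrkA/ALK, detected by ECL and quantified by densitometry. Data are mean ± S.E.M., ANOVA/Tukey.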

For data set [6] the target is unchanged. The data set can be described thus: Inhibition of PTPRZ1 (unknown origin) using pNPP as substrate preincubated for 15 mins followed by substrate addition measured after 10 mins by spectrophotometric analysis.
The nature of data set [7]: Drug level in mouse brain at 60 mg/kg after 1 hr by GC-MS analysis. It is filed as ADME, organism-based. To be noted: read-out: Drug uptake. The method in brief: (§3)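 Mice were dosed at 60 mg/kg by oral gavage and killed 1 h later. Brain and plasma were analyzed by GC-MS (EI at 70 eV, full scan m/z 50–600). Plasma (100 μL) was precipitated with three volumes of cold methanol, dried and reconstituted in heptane. The reference was a standard serially half-diluted in heptane from 5 μg/mL. Concentrations were a preliminary estimate.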

The target in data set [8] is T1, Receptor-type tyrosine-protein phosphatase zeta. The data set can be described thus: Inhibition of PTPRZ1 in human SH-SY5Y cells assessed as increase in Alk tryrosine 1278 phosphorylation at 1 to 10 uM after 20 mins by Western blot analysis relative to control. It is filed as cell-based. The essentials: as §2
In data set [9] the test system is PC-12. In words: Cytoprotective activity against amphetamine-induced toxicity in rat PC12 cells at 1 uM after 20 hrs by MTT assay. Format: functional, cell-based. The method in brief: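 Rat PC12 cells were grown in RPMI-1640 with 10% FBS at 10^4 cells/well. They were incubated for 20 h with 1.0 mM amphetamine plus 1.0 μM compound. Viability was read by MTT: cells were washed, given medium with MTT (20 μL of a 5 mg/mL stock) for 4 h, solubilized in DMSO, and absorbance read at 570 nm. Data are mean ± S.E.M., compared by one-way ANOVA with Tukey's test.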
(In general: Tetrazolium dyes change colour on reduction, which living cells bring about.)

Data set [10] is described as follows: Drug level in mouse plasma at 60 mg/kg after 1 hr by GC-MS analysis. Format: ADME, organism-based. The essentials:
as §3

Active and inactive are the calls of the source. Where only a bound is given, the exact number is not on record here.

T1 sequence (P23471 whole entry): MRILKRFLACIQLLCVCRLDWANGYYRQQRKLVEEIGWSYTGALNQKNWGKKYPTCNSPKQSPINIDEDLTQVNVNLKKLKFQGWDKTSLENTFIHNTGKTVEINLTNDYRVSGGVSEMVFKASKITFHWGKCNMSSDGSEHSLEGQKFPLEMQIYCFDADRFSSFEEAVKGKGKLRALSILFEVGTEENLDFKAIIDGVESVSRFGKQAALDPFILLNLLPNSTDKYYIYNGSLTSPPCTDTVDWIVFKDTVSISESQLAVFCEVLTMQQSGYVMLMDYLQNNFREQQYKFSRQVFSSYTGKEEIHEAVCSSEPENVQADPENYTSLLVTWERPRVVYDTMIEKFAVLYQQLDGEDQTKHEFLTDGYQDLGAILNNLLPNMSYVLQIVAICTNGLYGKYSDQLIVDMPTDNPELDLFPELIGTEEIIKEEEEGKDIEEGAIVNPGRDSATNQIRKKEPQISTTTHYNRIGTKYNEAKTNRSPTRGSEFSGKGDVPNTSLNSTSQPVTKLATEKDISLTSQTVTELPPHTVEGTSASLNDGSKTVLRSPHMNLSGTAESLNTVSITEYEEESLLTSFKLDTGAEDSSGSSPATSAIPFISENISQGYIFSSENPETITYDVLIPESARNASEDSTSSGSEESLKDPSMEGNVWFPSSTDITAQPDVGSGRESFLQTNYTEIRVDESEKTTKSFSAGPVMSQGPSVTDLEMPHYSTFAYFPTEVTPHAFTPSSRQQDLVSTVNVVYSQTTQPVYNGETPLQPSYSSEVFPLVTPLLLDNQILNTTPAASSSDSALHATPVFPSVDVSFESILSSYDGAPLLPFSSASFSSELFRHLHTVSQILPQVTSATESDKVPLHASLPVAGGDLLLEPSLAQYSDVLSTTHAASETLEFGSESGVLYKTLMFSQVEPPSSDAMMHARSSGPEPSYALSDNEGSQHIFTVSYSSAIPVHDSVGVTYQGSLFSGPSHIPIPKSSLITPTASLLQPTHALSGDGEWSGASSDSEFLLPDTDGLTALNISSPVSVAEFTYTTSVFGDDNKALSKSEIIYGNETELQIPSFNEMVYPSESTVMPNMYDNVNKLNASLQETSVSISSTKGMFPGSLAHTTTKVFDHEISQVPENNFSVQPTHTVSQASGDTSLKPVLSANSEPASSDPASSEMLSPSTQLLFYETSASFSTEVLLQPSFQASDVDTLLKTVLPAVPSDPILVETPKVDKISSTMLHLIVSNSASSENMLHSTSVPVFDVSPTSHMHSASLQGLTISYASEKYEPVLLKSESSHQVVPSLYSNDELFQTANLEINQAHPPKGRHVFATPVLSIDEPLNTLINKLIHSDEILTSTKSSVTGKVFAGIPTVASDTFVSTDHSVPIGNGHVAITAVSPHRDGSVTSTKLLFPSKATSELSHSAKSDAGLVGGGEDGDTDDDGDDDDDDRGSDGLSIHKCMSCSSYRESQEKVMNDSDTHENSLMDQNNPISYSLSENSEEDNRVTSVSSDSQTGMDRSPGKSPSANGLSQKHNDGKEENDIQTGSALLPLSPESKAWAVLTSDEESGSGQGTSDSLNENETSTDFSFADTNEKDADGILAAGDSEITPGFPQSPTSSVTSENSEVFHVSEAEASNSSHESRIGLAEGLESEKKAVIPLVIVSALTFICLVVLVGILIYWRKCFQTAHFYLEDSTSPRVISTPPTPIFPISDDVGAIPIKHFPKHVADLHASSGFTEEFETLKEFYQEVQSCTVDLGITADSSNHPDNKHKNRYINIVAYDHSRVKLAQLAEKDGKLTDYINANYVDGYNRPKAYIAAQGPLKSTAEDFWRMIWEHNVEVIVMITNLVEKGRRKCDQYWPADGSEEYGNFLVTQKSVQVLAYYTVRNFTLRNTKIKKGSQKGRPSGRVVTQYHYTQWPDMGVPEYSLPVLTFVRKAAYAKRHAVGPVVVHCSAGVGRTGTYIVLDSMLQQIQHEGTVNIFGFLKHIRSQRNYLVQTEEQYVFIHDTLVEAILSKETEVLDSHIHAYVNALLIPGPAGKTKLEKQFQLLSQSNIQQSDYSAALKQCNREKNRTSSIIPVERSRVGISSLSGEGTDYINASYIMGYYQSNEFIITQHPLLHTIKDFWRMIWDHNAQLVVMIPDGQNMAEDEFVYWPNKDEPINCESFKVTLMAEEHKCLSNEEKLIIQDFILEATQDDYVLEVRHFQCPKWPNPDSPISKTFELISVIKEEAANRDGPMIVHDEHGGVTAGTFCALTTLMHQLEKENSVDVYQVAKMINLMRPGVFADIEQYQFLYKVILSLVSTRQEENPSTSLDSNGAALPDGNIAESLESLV

Regarding `FC(F)(F)Sc1ccc(NCc2ccccc2)cc1`, the inhibition in data set [1] and in [4] was not below 10% in each case. Moreover, the IC50 (commonly the point on the concentration scale where inhibition reaches its midpoint) in data set [2] worked out at 5000 nM; in data set [3] (read-out: IC50), 1000 nM.
As for `O=C(Nc1ccc(S(=O)(=O)C(F)(F)F)cc1)c1ccc(S(=O)(=O)C(F)(F)F)cc1`, the inhibition result in data set [1] and in data set [4] was “inactive” each time.
With `FC(F)(F)Sc1ccc(CN(Cc2ccc(SC(F)(F)F)cc2)Cc2ccc(SC(F)(F)F)cc2)cc1`, the inhibition (in general, the drop in the measured response relative to a control, in per cent) in data set [1] was not below 10%; in data set [4], less than 10%.
Regarding `O=C(Cc1ccc(SC(F)(F)F)cc1)Nc1ccc(SC(F)(F)F)cc1`, the inhibition in data set [1] is not below 10%. Moreover, the inhibition entry in data set [4] was “inactive”.
Regarding `FC(F)(F)Sc1ccc(NCc2ccc(Cl)cc2)cc1`, in data set [1], the inhibition result is “inactive”.
`O=C(Cc1ccc(S(=O)(=O)C(F)(F)F)cc1)Nc1ccc(S(=O)(=O)C(F)(F)F)cc1`: the inhibition in data set [1] and in data set [4] was not below 10% throughout. For the same compound, the figures for the IC50 in [2] and in [3] were more than 10000 nM and “Not Active”, respectively.
As for `O=S(=O)(c1ccc(OCc2ccc(SC(F)(F)F)cc2)cc1)C(F)(F)F`, the fold change (FC) in [5] lay within 2 to 3. For the same compound, the inhibition entry in data set [1] and in data set [4] was “inactive” in each case.
`O=S(=O)(c1ccc(COc2ccc(S(=O)(=O)C(F)(F)F)cc2)cc1)C(F)(F)F`: the inhibition entry in data set [1] and in data set [4] was “inactive” throughout. Also, in [6], the IC50 worked out at 3500 nM.
Regarding `FC(F)(F)Sc1ccc(CNCc2ccccc2)cc1`, in [1], the inhibition entry is “inactive”.
With `O=C(Cc1ccc(SC(F)(F)F)cc1)NCc1ccc(SC(F)(F)F)cc1`, the inhibition in data set [1] and in data set [4] was not below 10% in each case. Also, the IC50 in data set [2] is 800 nM; in data set [3], “Not Active”.
Turning to `FC(F)(F)Sc1ccc(OCc2ccncc2)cc1`, the inhibition in [1] was less than 10%. The inhibition result in data set [4] was “inactive”.
`FC(F)(F)Sc1ccc(COc2ccc(SC(F)(F)F)cc2)cc1`: the concentration at 1 h was 500 to 1000 ng/mL in data set [7] and 100 to 300 ng/mL in data set [10]. Also, the fold change (FC) was 2 to 3 in data set [5] and 2 in data set [8]. The inhibition in data set [1] and in data set [4] was not below 10% each time. For the same compound, the IC50 in data set [2] is 100 nM; in [3], “Not Active”. Further, the outcome in data set [9] was Active.
Turning to `FC(F)(F)Sc1ccc(CNCc2ccc(SC(F)(F)F)cc2)cc1`, the inhibition in data set [1] and in [4] was not below 10% throughout. In addition, the IC50 worked out at 100 nM in data set [2] and 700 nM in data set [3] (read-out: IC50).
For `O=C(Cc1ccc(S(=O)(=O)C(F)(F)F)cc1)NCc1ccc(S(=O)(=O)C(F)(F)F)cc1`, the inhibition in [1] is not below 10%. Further, in data set [4], the inhibition result is “inactive”.
On the same counts, the results for `O=C(Nc1ccc(SC(F)(F)F)cc1)c1ccc(SC(F)(F)F)cc1` are not below 10% and “inactive”.
On the same counts, the results for `FC(F)(F)Sc1ccc(CNc2ccc(SC(F)(F)F)cc2)cc1` are not below 10% and “inactive”.
As for `O=C(NCc1ccc(SC(F)(F)F)cc1)c1ccc(SC(F)(F)F)cc1`, the inhibition in data set [1] and in data set [4] was not below 10% in each case. The IC50 is more than 100000 nM in [2] and “Not Active” in data set [3].
